TRPC6 act – mouse TRPC6 channel activation; 0.13% of 310,000 active; B-score at 10 µM; AID 2550; HEK293-TRPC6 membrane potential dye fluorescence; active compounds read high; Q61143;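 active = B-score of the integrated fluorescence ratio above library mean plus 3 SD, and starting fluorescence ratio within library mean plus 5 SD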;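 note: higher score means more depolarization so channel activation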
Target sequence (Q61143 whole entry, looked up): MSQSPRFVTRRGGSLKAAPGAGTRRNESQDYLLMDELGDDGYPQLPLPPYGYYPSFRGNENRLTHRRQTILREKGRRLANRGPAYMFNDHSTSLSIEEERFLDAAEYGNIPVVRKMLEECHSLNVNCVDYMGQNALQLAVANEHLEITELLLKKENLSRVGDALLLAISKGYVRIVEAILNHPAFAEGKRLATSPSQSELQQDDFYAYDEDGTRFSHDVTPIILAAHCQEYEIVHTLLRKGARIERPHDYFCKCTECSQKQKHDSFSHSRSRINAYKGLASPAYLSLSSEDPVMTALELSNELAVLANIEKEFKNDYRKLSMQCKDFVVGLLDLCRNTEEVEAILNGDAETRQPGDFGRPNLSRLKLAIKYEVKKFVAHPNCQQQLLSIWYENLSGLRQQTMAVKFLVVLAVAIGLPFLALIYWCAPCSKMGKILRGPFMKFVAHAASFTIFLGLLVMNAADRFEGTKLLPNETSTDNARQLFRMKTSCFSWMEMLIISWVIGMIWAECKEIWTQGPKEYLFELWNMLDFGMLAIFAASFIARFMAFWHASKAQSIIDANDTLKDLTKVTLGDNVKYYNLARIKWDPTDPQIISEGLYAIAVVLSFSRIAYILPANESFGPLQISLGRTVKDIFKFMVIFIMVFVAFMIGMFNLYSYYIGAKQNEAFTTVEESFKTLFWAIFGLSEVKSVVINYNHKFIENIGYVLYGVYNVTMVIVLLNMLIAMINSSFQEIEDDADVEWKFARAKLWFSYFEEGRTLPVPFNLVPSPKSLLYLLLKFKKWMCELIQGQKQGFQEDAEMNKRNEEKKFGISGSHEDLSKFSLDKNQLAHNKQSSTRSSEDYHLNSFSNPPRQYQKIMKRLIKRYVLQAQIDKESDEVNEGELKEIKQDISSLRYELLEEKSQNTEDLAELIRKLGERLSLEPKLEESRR
TRPC6 inh – mouse TRPC6 channel inhibition; Q61143; HEK293-TRPC6, membrane potential dye, ACh-evoked depolarization; active compounds read low; B-score at 10 µM; 1.1% of 310,000 active; AID 2553;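 active = B-score under library mean minus 3 SD, initial fluorescence not abnormally high, positive integrated signal ratio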;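 note: B-score derived from integrated fluorescence ratio over the kinetic read; more negative B-score means stronger inhibition of depolarization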
TRPC4 act – TRPC4 (mouse) channel activation. Q9QUQ5. HEK293 TRPC4beta/mu-opioid, Fluo4 calcium fluorescence; active compounds read high. B-score at 10 µM. 0.49% of 310,000 active;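 active = B-score above 5 SD of library B-scores, and initial fluorescence ratio not above library mean plus 5 SD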;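 note: positive B-score marks a calcium rise read as TRPC4 activation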
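Material: TRPC4beta and mu-opioid receptor HEK293 stable cells | Incubation: 45 min room-temperature Fluo4 loading, 110 s read | Detection: Kinetic Fluo4 calcium fluorescence | Measure: Integrated baseline-normalised fluorescence ratio, converted to per-well B score | Benchmarks: Low control buffer alone, high control maximal DAMGO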
TRPC4 PAM – allosteric potentiators of mouse TRPC4 channel; HEK293 TRPC4beta/mu-opioid, DAMGO EC20, Fluo-4 Ca2+ flux; active compounds read high; Q9QUQ5; B-score at 10 µM; 0.42% of 310,000 active; AID 2227;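 active = B-score of calcium response area above 5 SD of library B-scores, with initial fluorescence ratio within 5 SD of library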;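 note: B-score of integrated fluorescence ratio over time as area under calcium response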
TRPC4 inh – blocks the mouse TRPC4 cation channel; AID 2247; Q9QUQ5; B-score at 10 µM; HEK293 TRPC4beta/mu-opioid, DAMGO-evoked Fluo4 calcium flux; active compounds read low; 0.39% of 300,000 active;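 active = B-score over 3 SD under the library average, no early fluorescence shift, positive overall ratio signal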
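Assay system: HEK293 cells with stable TRPC4beta plus mu-opioid receptor expression; Probe or stimulus: DAMGO in two steps, submaximal then maximal; Dosing: single-point compound dosing; Measured by: Fluo4 calcium-dye fluorescence, kinetic read; Read-out basis: B score from integrated Fluo4 fluorescence ratio.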
Starred values were filed as active, the others as inactive; i = inactive. Most compounds without a hit are left out; they make up all but 2.3% or so of the library.

SMILES	TRPC6 act	TRPC6 inh	TRPC4 act	TRPC4 PAM	TRPC4 inh
N#CCCN(C(=O)Nc1ccc(Cl)cc1)c1ccccc1	i	i	i	i	i
O=C(NC1CCN(Cc2ccccc2)CC1)C1CCCN(S(=O)(=O)c2cccc3nonc23)C1 (configuration not stated)	i	i	i	10*	i
COc1ccc(C(CNC(=O)c2ccc(NS(=O)(=O)c3ccc4c(c3)OCCO4)cc2)N(C)C)cc1 (configuration not stated)	i	i	i	i	i
COc1ccc2oc(C(=O)c3ccccc3)c(NC(=O)CN3CCN(C)CC3)c2c1	i	-8.1*	51*	19*	i
O=C(c1ccc(COc2ccccc2Br)cc1)N1CCCCC1	i	i	i	10*	i
COc1ccc(C(=O)Nc2nc3cc4c(cc3s2)OCCO4)c(OC)c1	i	i	i	i	i
CCCCOc1ccc(C(=O)NNC(=S)NC(=O)CC)cc1	i	i	73*	i	i
CCCCN=C(Nc1ccc(Cl)cc1)c1cccnc1	i	i	i	i	-6*
O=C(Nc1nc2ccccc2[nH]1)c1cccs1	i	i	i	i	i
C=CCNc1cccc(Br)c1	i	i	i	i	i
CCC1(C)Cc2c(sc(NC(=S)NC(=O)c3ccccc3)c2C#N)CO1 (configuration not stated)	i	i	i	i	i
O=C(CSc1ccccn1)N1CCN(c2ncc(C(F)(F)F)cc2Cl)CC1	i	i	49*	i	i
CN(C)CCCN(C(=O)c1ccc(S(=O)(=O)N2CCCC2)cc1)c1nc2c(F)cc(F)cc2s1	i	i	i	i	-9*
COC(=O)c1cc(CSc2nc3ccccc3c(=O)n2C)oc1C	i	i	i	i	i
C/C(CCc1ccc2c(c1)OCO2)=N\N=C1\NC(=O)CC(C(=O)Nc2ccccc2F)S1 (configuration not stated)	i	i	i	i	i
Oc1ccc(Cl)cc1C1=NNC(c2cccs2)C1 (configuration not stated)	i	i	i	i	i
COc1ccc(C2(O)CCN(CCCCOc3ccccc3)CC2)cc1	i	i	i	i	i
COc1ccc(N2CC(C(=O)Nc3ccc(S(=O)(=O)N4CCCC4)cc3)CC2=O)cc1 (configuration not stated)	i	i	i	i	i
CCn1c(C)nc2cc(C(=O)N/N=C/c3ccc(O)c(O)c3O)ccc21	i	i	i	14*	i
Cc1cc(N2CCC(C)CC2)nc(NCc2ccccc2)n1	i	i	i	16*	-6*
CC(=O)c1ccc2c(c1)N(C)c1ccccc1S2	i	i	i	i	-6*
C[C@H]1C=C(C(=O)O)O[C@@H](OCc2ccc(CO)cc2)C1	i	i	i	i	i
O=C(NC1CCCN(C2Cc3ccccc3C2)C1)c1ccc(F)cc1Cl (configuration not stated)	i	i	i	i	i
Cc1ccc(OCc2csc(N)n2)cc1	i	i	i	i	i
COC(=O)C(Cc1cccc(C)n1)(c1ccccc1)c1ccccc1	i	i	i	i	-7*
SMILES	TRPC6 act	TRPC6 inh	TRPC4 act	TRPC4 PAM	TRPC4 inh
CC1CCCN(CCCNC(=O)CCn2nc(-c3ccccc3)ccc2=O)C1 (configuration not stated)	i	i	i	11*	i
Cn1cnnc1SCC(=O)NC1CCCN(Cc2ccc(Cl)cc2)C1 (configuration not stated)	i	i	46*	i	i
CCOc1ccc2c(c1)sc(N)[n+]2Cc1cc(C)cc2cccnc12	i	i	i	i	-7*
CCc1nnc(NC(=O)CSc2nnc(CCc3nc4ccccc4[nH]3)n2C)s1	i	i	i	i	i
N#CC/C(N)=N/Nc1nc2ccccc2nc1Cc1ccccc1	i	i	i	i	i
CC(=O)Nc1sc2c(c1C(N)=O)CCCC2	i	i	i	i	i
CCOC(=O)c1c(N)n(-c2ccc(N)cc2)c2nc3ccccc3nc12	i	i	i	i	i
